The values below come from PMC12594766 (Nature Communications, 2025).

In data set [1] the test system is S. aureus USA300 (MRSA). Kind of data set: MIC against multidrug-resistant strain. The data set is classed as cell-based. The conditions noted are these: Staphylococcus aureus. Put shortly:
(§1)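 Broth microdilution in non-cation-adjusted Mueller-Hinton broth. Bacteria were subcultured to OD 0.2–0.3 (about 10^8 CFU/mL), then diluted to about 10^5 CFU/mL final. Test compound stock was in DI water. Twofold dilutions gave 512 to 1 µg/mL final. Plates were incubated 18-20 h at 37 °C and read at OD600.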

Data set [2] has as its system S. aureus USA300 (LAC). Put plainly: MIC against multidrug-resistant strain. In kind it is cell-based. The settings on record: Staphylococcus aureus. Put shortly:
as §1

In data set [3] the test system is S. aureus BAA39 (MRSA). Put plainly: MIC against multidrug-resistant strain. In kind it is cell-based. The conditions noted are these: Staphylococcus aureus. The method in brief: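 Broth microdilution in non-cation-adjusted Mueller-Hinton broth. Bacteria were subcultured to OD 0.2–0.3 (about 10^8 CFU/mL) and diluted to give about 10^5 CFU/mL in wells. The test compound stock was in DI water, serially diluted twofold to final 512–1 µg/mL. Plates were incubated at 37 °C for 18–20 h and read at OD600.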

Data set [4] relates to K. pneumoniae KPNR. Kind of data set: MIC against multidrug-resistant strain. In kind it is cell-based. The settings on record: Klebsiella pneumoniae.
Data set [5] has as its system P. aeruginosa PAO1. Put plainly: Resistance frequency determination. In kind it is cell-based. The conditions noted are these: 10× MIC.
The test system of data set [6] is P. aeruginosa BAA-2797. Put plainly: Murine systemic. The data set is classed as in vivo, balb/c mice. The settings on record: P. aeruginosa BAA-2797 peritonitis; single dose 10 mg/kg i.p. at 2 h; n = 6. Put shortly: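 Female BALB/c mice, 7–8 weeks, were infected i.p. with P. aeruginosa BAA-2797 (10^6 CFU/mL) in PBS containing 5% mucin. At 2 h post-infection they received a single i.p. dose of PBS, test compound (10 mg/kg) or imipenem (10 mg/kg), n = 6. Survival was monitored for up to 7 days.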

Data set [7] concerns P. aeruginosa BAA-2797. Put plainly: Murine neutropenic thigh infection model. In kind it is in vivo, balb/c mice. The settings on record: 2 doses of 15 mg/kg s.c. at 2, 6 h, 26 h. Put shortly:
(§2)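 Infection was intramuscular into the right thigh: P. aeruginosa BAA-2797 at 10^5, K. pneumoniae KPNR at 10^6, or MRSA at 10^5 CFU/mL. PBS, test compound or imipenem was given s.c. at 15 mg/kg at 2 and 6 h (n = 6). Thighs were homogenised at 26 h for CFU.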

Data set [8] deals with K. pneumoniae KPNR. Kind of data set: Murine neutropenic thigh infection model. The data set is classed as in vivo, balb/c mice. The settings on record: 2 doses of 15 mg/kg s.c. at 2, 6 h, 26 h. Put shortly: as §2
Data set [9] deals with P. aeruginosa PAO1. Put plainly: Murine lung infection model. The data set is classed as in vivo, balb/c mice. The settings on record: 10 mg/kg intranasal at 2, 8, 26 h. The method in brief:
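Infection was intranasal with P. aeruginosa PAO1 (10^4 CFU/mL inoculum). PBS, test compound or imipenem was given intranasally at 10 mg/kg at 2, 8 and 26 h post-infection (n = 6). Lungs were homogenised at 38 h for CFU. Survival was followed for up to 7 days.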

The conditions of data set [10]: conventional antibiotics, literature values; cited from earlier work.
In data set [11] the test system is MRSA. Put plainly: Murine neutropenic thigh infection model. The conditions noted are these: 2 doses of 15 mg/kg s.c. at 2, 6 h, 26 h. In kind it is in vivo, balb/c mice. Put shortly: as §2

Structures are written as SMILES. ≈ marks a conversion by molar mass, not a printed value.

What is called MIC is the least concentration at which growth counts as inhibited. Low values mean inhibition by little substance, high ones a need for much substance. With `O=C(O)c1cn(C2CC2)c2cc(N3CCNCC3)c(F)cc2c1=O` [CIP, ciprofloxacin], the MIC was under 1 µg/mL in data set [1], 8 µg/mL (≈ 24.1 µM) in [2] and 4 µg/mL (≈ 12.1 µM) in [3].

`C[C@@H](O)[C@H]1C(=O)N2C(C(=O)O)=C(SCCN=CN)C[C@H]12` [IMP, imipenem]: the MIC in data set [1] was under 1 µg/mL; in data set [2], under 1 µg/mL; in data set [3], under 1 µg/mL; in data set [4] it was 4 µg/mL (≈ 13.4 µM). Further, the “selection of resistant escape mutants” value in data set [5] was “resistant strains developed”. In addition, the “survival (mice rescued)” value is listed as “succumbed to the infection” in [6] and 5 out of 6 in [9] (P. aeruginosa PAO1 lung infection, n = 6). Moreover, the “CFU reduction in thigh vs PBS (-)” value in [7] amounted to 0.1 log10; in [8] it was 1.4 log10. In data set [9] (P. aeruginosa PAO1, 38 h), the “reduction of bacterial burden in lung tissues” value is 4.7 log10. Also, the “half-life (T1/2)” value in data set [10] was 12 min.

As for `CN[C@H](CC(C)C)C(=O)N[C@H]1C(=O)N[C@@H](CC(N)=O)C(=O)N[C@H]2C(=O)N[C@H]3C(=O)N[C@H](C(=O)N[C@H](C(=O)O)c4cc(O)cc(O)c4-c4cc3ccc4O)[C@H](O)c3ccc(c(Cl)c3)Oc3cc2cc(c3O[C@@H]2O[C@H](CO)[C@@H](O)[C@H](O)[C@H]2O[C@H]2C[C@](C)(N)[C@H](O)[C@H](C)O2)Oc2ccc(cc2Cl)[C@H]1O` [VAN, vancomycin], the figures for the MIC in data set [1], in [2] and in data set [3] were under 1 µg/mL, under 1 µg/mL and 1 µg/mL (≈ 0.69 µM), respectively. For the same compound, in data set [11], the “CFU reduction in thigh vs PBS (-)” value came out at 2.3 log10.

Take `C[C@@H](O)[C@H]1C(=O)N2C(C(=O)O)=C(S[C@@H]3CN[C@H](C(=O)N(C)C)C3)[C@H](C)[C@H]12` [meropenem]: in data set [10], the “half-life (T1/2)” value is on record as 6 min.
